These results are taken from ChEMBL document CHEMBL1145927 (J Med Chem, 2003).

The structures appear in SMILES notation.

Experiment [1] concerns the target T1, Prostaglandin G/H synthase 1 (Homo sapiens, UniProt P23219). The experiment can be described thus: In vitro average percent Inhibition of Prostaglandin G/H synthase 1 (COX-1) at a concentration of 100 uM in human whole blood by human whole blood assay. The experiment is classed as tissue-based.
Experiment [2] deals with T2, Prostaglandin G/H synthase 2 (Homo sapiens) (UniProt P35354).
T2 sequence (whole entry): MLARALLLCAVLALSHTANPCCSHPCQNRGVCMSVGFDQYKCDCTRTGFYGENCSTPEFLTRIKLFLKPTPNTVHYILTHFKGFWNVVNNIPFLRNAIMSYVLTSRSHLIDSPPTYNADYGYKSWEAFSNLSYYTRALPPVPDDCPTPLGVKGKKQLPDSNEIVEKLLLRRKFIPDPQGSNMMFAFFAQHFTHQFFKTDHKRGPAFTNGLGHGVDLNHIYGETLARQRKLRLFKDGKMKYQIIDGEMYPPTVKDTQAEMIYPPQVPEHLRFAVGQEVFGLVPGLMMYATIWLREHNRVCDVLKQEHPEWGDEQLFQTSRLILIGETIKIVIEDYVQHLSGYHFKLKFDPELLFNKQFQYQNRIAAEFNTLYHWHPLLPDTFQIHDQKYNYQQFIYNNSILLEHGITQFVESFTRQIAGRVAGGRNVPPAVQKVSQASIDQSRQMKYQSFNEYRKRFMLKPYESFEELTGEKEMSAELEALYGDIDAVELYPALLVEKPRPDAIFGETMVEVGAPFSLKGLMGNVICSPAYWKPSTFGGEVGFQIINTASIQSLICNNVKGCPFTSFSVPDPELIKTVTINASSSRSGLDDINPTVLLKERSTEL
Particulars: Blood; at 1 µM.

The target of experiment [3] is T2, Prostaglandin G/H synthase 2 (Homo sapiens). The note with it: Blood; at 10 µM.
The target is the same in experiment [4]. The note with it: at 1 µM.
Experiment [5] addresses T1, Prostaglandin G/H synthase 1. The note with it: at 100 µM.
The target of experiment [6] is T2, Prostaglandin G/H synthase 2 (Homo sapiens). The note with it: at 10 µM.
Experiment [7] concerns the target T1, Prostaglandin G/H synthase 1. The experiment can be described thus: In vitro average percent inhibition of human prostaglandin G/H synthase 1 (COX-1) at a concentration of 100 uM. In a few lines: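 Supplied recombinant human COX-1 (5 units) preincubated 2 min at 25 °C in 0.1 M Tris-HCl pH 8.0 with 5 mM EDTA, 2 mM phenol and heme; compound or DMSO added, 20 min at 25 °C; started with 10 mM arachidonic acid stock, 2 min at 37 °C; stopped with HCl, SnCl2 reduction; prostaglandins by EIA; percent inhibition versus solvent control.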

The target of experiment [8] is T3, Prostaglandin G/H synthase 1 (Ovis aries) (UniProt P05979).
T3 sequence (whole entry): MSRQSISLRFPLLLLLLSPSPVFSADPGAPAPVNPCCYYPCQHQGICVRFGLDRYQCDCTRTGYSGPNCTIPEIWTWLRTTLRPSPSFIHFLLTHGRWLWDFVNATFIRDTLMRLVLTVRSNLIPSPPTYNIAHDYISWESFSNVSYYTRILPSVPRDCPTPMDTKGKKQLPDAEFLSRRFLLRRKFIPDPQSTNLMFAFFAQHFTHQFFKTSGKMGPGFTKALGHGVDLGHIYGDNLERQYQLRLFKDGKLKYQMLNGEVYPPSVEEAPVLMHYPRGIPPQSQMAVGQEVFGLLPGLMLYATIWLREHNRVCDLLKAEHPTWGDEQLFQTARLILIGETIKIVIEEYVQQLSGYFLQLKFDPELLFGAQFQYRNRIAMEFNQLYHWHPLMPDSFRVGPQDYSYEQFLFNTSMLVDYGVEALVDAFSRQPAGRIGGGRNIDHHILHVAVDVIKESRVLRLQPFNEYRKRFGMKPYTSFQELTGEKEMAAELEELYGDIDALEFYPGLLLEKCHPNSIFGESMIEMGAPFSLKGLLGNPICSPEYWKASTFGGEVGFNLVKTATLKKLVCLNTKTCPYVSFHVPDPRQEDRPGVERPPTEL
Kind of experiment: Compound was tested for in vitro inhibition of recombinant ovine Prostaglandin G/H synthase 1 (COX-1) at a concentration of 100 uM. Summed up:
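Supplied recombinant ovine COX-1 (5 units) preincubated 2 min at 25 °C in 0.1 M Tris-HCl pH 8.0 with 5 mM EDTA, 2 mM phenol and heme; compound or DMSO added, 20 min at 25 °C; started with 10 mM arachidonic acid stock, 2 min at 37 °C; stopped with HCl, SnCl2 reduction; prostaglandins by EIA; percent inhibition versus solvent control.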

Experiment [9] addresses T1, Prostaglandin G/H synthase 1. Kind of experiment: In vitro average percent Inhibition of Prostaglandin G/H synthase 1 (COX-1) at a concentration of 100 uM determined in human whole blood by human whole blood (HWB) assay. The experiment is classed as tissue-based.

In general, inhibition refers to how much of the control response was suppressed.

T1 sequence (P23219 whole entry): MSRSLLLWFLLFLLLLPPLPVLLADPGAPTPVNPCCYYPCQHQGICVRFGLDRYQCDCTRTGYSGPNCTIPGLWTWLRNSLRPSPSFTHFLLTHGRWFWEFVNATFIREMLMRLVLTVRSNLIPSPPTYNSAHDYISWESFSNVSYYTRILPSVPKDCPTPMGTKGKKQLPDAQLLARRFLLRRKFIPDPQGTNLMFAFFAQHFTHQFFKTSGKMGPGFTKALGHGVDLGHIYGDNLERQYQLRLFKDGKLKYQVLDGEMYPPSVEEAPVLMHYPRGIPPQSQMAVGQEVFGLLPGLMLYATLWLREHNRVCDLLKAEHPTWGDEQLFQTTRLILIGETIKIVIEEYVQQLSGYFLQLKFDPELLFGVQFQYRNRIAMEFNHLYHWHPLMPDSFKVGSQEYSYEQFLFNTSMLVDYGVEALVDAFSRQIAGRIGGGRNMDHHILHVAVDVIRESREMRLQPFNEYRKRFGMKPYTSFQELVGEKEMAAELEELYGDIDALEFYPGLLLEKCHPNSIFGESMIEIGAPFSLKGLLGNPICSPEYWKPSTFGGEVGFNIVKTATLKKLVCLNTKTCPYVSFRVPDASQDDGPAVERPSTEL

With `CS(=O)(=O)c1ccc(-c2cc3c(cc2Cc2cccnc2)OCO3)cc1`, the inhibition in [1] was determined as 35%; in experiment [2] it was 15%; in experiment [3], 15%; in experiment [4], 0%; in experiment [5], 30%; in [6], 65%.
Take `Cc1ccc(C(=O)c2cc3c(cc2-c2ccc(S(C)(=O)=O)cc2)OCO3)cc1`: the inhibition in experiment [7] amounted to 60%.
For `CS(=O)(=O)c1ccc(C2=C(c3ccccc3)C(=O)OC2)cc1`, the inhibition in experiment [1] came out at 75%; in [2] it was 75%; in [4], 40%; in [5], 0%.
`CS(=O)(=O)c1ccc(-c2cc3c(cc2CC2CCCCCC2)OCO3)cc1`: the inhibition was 40% in experiment [7], 10% in experiment [8], 90% in experiment [4] and 100% in experiment [6].
As for `CN1CCN(C(=O)c2cc3c(cc2-c2ccc(S(C)(=O)=O)cc2)OCO3)CC1`, the inhibition in experiment [4] was 20%; in [5], 15%; in [6], 15%.
In experiment [7], `COc1cccc(Cc2cc3c(cc2-c2ccc(S(C)(=O)=O)cc2)OCO3)c1` registered an inhibition of 35%.
For `CS(=O)(=O)c1ccc(-c2cc3c(cc2C(=O)c2cccnc2)OCO3)cc1`, the inhibition in experiment [4] is 0%; in [5], 20%; in [6] it was 20%.
In experiment [7], `CS(=O)(=O)c1ccc(-c2cc3c(cc2C(=O)c2cccc(Cl)c2)OCO3)cc1` had an inhibition of 90%.
As for `CS(=O)(=O)c1ccc(-c2cc3c(cc2C(O)c2ccccc2)OCO3)cc1` (stereo not drawn), the inhibition in experiment [4], in experiment [5] and in experiment [6] was 0% in each case.
As for `CS(=O)(=O)c1ccc(-c2cc3c(cc2CC2CCCC2)OCO3)cc1`, the inhibition in [8] was found to be 20%; in experiment [4], 40%; in [6], 70%.
As for `CS(=O)(=O)c1ccc(-c2cc3c(cc2C=C2CCCC2)OCO3)cc1`, the inhibition in experiment [7] amounted to 70%; in experiment [8], 80%; in experiment [4], 65%; in [6] it was 90%.
On to `CS(=O)(=O)c1ccc(-c2cc3c(cc2C(=O)N2CCCC2)OCO3)cc1`, for which the inhibition in experiment [4] was 0%; in experiment [5], 0%; in experiment [6] it was 20%.
Regarding `CCOC(=O)C1CCCN(Cc2cc3c(cc2-c2ccc(S(C)(=O)=O)cc2)OCO3)C1` (stereo not drawn), the inhibition in experiment [4] stood at 40%; in experiment [5] it was 10%; in experiment [6] it was 40%.
As to `CS(=O)(=O)c1ccc(-c2cc3c(cc2C(=O)N2CCCCC2)OCO3)cc1`, the inhibition stood at 20% in experiment [4], 15% in [5] and 40% in [6].
On the same counts, the results for `CS(=O)(=O)c1ccc(-c2cc3c(cc2C(=O)N2CCOCC2)OCO3)cc1` are 35%, 10% and 10%.
In experiment [7], `CS(=O)(=O)c1ccc(-c2cc3c(cc2C(=O)c2ccc(F)cc2)OCO3)cc1` came in with an inhibition of 95%.
Same read-out and setting: as for `Cc1ccc(F)c(Cc2cc3c(cc2-c2ccc(S(C)(=O)=O)cc2)OCO3)c1`, the figure is 40%.
`CS(=O)(=O)c1ccc(-c2cc3c(cc2CN2CCC(O)CC2)OCO3)cc1`: the figures for the inhibition in experiment [4], in [5] and in experiment [6] were 10%, 0% and 25%, respectively.
As for `Cc1cccnc1C(=O)c1cc2c(cc1-c1ccc(S(C)(=O)=O)cc1)OCO2`, the inhibition in experiment [4] came to 0%; in experiment [5], 0%; in experiment [6], 10%.
Consider `CS(=O)(=O)c1ccc(-c2cc3c(cc2CN2CCCCC2CO)OCO3)cc1` (stereo not drawn), for which the results for the inhibition in experiment [4], in experiment [5] and in experiment [6] were 25%, 0% and 30%, respectively.
Compound `CS(=O)(=O)c1ccc(-c2ccccc2Cc2cccc(F)c2)cc1` had an inhibition in [9] of 35%.
Regarding `Cc1cccc(Cc2cc3c(cc2-c2ccc(S(C)(=O)=O)cc2)OCO3)c1`, the inhibition in experiment [7] amounted to 10%.
As to `CS(=O)(=O)c1ccc(-c2cc3c(cc2CN2CCCCC2)OCO3)cc1`, the inhibition in [4] stood at 0%; in experiment [5], 0%; in [6] it was 30%.
Regarding `CS(=O)(=O)c1ccc(-c2cc3c(cc2Cc2ccc(F)cc2)OCO3)cc1`, the figures for the inhibition in experiment [8], in experiment [4] and in [6] were 10%, 10% and 0%, respectively.
In [7], `CS(=O)(=O)c1ccc(-c2cc3c(cc2C(=O)c2ccccc2F)OCO3)cc1` yielded an inhibition of 70%.
On the same count and under the same terms, in the case of `CS(=O)(=O)c1ccc(-c2cc3c(cc2Cc2ccccc2F)OCO3)cc1` it was 75%; in that of `Cc1ccc(F)c(C(=O)c2cc3c(cc2-c2ccc(S(C)(=O)=O)cc2)OCO3)c1`, 90%.
On to `CS(=O)(=O)c1ccc(-c2cc3c(cc2CN2CCCC(CO)C2)OCO3)cc1` (stereo not drawn), for which the inhibition in [4] was found to be 20%; in experiment [5] it was 0%; in experiment [6] it was 30%.
In experiment [7], `CS(=O)(=O)c1ccc(-c2cc3c(cc2C(=O)c2cc(F)cc(F)c2)OCO3)cc1` yielded an inhibition of 50%.
Regarding `O=S(=O)(CF)c1ccc(-c2cc3c(cc2Cc2ccccc2)OCO3)cc1`, the inhibition is 25% in [4], 50% in experiment [5] and 50% in experiment [6].
In the case of `CS(=O)(=O)c1ccc(-c2cc3c(cc2C(=O)c2ccccc2)OCO3)cc1`, the inhibition amounted to 75% in [1]; 25% in [2]; 65% in [3]; 10% in experiment [4]; 0% in experiment [5]; 90% in experiment [6].
As to `CCOC(=O)C1CCN(Cc2cc3c(cc2-c2ccc(S(C)(=O)=O)cc2)OCO3)CC1`, the inhibition in experiment [4] came to 20%; in experiment [5], 0%; in experiment [6], 20%.
`CS(=O)(=O)c1ccc(-c2cc3c(cc2CC2CCCCC2)OCO3)cc1`: the inhibition in experiment [7] came out at 50%; in experiment [4], 100%; in experiment [5], 0%; in experiment [6], 100%.
Regarding `CS(=O)(=O)c1ccc(-c2cc3c(cc2C(=O)c2cnccc2Br)OCO3)cc1`, the results for the inhibition in experiment [8], in [4] and in experiment [6] were 40%, 10% and 0%, respectively.
For `CS(=O)(=O)c1ccc(-c2cc3c(cc2C(=O)C2CCCCC2)OCO3)cc1`, the inhibition in experiment [7] is 55%.
Still for that read-out and setting: as for `CS(=O)(=O)c1ccc(-c2cc3c(cc2Cc2cccc(Cl)c2)OCO3)cc1`, the figure is 65%; as for `CS(=O)(=O)c1ccc(-c2cc3c(cc2Cc2cccc(F)c2)OCO3)cc1`, 25%.
In the case of `CS(=O)(=O)c1ccc(-c2cc3c(cc2CN2CCCCC2=O)OCO3)cc1`, the inhibition in experiment [7] was found to be 50%; in experiment [4], 20%; in experiment [5], 70%; in experiment [6], 90%.
`COc1cccc(C(=O)c2cc3c(cc2-c2ccc(S(C)(=O)=O)cc2)OCO3)c1` returned an inhibition in experiment [7] of 95%.
